The values that follow come from publication PMC4207553 (Journal of Medicinal Chemistry, 2014).

Marks after values point to notes of the source that are not given here. A value given as a limit tells only on which side of the number the result lay.

Data set [1] in a line: Microsomal stability, mouse microsomes. Type of data set: in vitro ADME. The note with it: % remaining at 1 h.
Data set [2] is described as follows: Metabolite identification study in mouse liver microsomes. In kind it is in vitro ADME. The note with it: via N-demethylation at R1, hydroxylation, and combined events.
For another data set, the system named is P. falciparum Dd2. Kind of data set: P. falciparum asexual blood-stage growth inhibition. Type of data set: cell-based. The conditions noted are these: relative to compound 2.
The target of the next data set is hERG (Homo sapiens, UniProt Q12809). In words: hERG binding assay, [3H]astemizole displacement. The note with it: 10 μM, assay run by Ricera under identical conditions. Put shortly: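 Single-point radioligand displacement at 10 μM of test compound. The result is expressed as percent displacement relative to control. The run was made at a second contract laboratory under conditions identical to the first laboratory's assay.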
hERG, sequence (Q12809 whole entry): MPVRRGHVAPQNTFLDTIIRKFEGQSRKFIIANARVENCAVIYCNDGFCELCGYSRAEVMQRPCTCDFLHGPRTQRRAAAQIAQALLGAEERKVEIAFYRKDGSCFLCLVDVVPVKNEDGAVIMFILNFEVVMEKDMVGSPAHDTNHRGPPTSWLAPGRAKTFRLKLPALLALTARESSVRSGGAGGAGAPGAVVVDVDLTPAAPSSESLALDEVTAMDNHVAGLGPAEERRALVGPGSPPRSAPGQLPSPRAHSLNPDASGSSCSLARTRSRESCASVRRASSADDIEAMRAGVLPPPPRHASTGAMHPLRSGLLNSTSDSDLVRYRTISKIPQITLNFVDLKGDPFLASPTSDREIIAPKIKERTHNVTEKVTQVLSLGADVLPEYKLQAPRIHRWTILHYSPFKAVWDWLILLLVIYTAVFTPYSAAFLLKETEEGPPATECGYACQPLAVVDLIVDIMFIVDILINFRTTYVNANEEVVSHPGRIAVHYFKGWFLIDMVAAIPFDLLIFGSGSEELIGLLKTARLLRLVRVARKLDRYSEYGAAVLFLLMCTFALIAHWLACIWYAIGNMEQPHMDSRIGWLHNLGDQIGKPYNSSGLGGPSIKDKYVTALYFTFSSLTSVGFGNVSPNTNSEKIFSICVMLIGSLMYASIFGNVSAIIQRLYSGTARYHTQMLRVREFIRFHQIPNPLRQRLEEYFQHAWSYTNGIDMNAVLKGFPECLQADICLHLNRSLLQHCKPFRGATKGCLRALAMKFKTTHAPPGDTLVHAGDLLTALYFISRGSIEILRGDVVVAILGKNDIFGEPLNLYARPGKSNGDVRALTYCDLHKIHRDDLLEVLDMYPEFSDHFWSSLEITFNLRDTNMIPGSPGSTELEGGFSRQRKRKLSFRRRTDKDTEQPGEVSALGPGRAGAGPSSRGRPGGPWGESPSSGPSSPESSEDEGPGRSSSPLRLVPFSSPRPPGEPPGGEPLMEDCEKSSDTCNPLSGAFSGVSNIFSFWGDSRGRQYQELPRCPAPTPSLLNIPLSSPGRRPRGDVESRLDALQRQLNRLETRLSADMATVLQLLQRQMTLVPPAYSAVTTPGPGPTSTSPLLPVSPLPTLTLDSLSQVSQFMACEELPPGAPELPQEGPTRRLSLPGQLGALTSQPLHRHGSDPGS

For `C[C@@H]1CN([C@@H](C)CN(C)C)C(=O)c2cccnc2O[C@@H](C)CCCCO[C@H]1CN(C)S(=O)(=O)c1ccc(F)cc1` [Compound 22], in data set [1], the “Microsome Stability” value was under 5% remaining. The same measure, in the same setting: the figure for `Cc1noc(C)c1NC(=O)Nc1ccc2c(c1)C(=O)N([C@@H](C)CNCC(C)(C)C)C[C@@H](C)[C@H](CN(C)S(=O)(=O)c1ccc(F)cc1)OCCCC[C@H](C)O2` [Compound 11] is 5 % remaining; for `Cc1noc(C)c1NC(=O)Nc1ccc2c(c1)C(=O)N([C@@H](C)CNCC(F)(F)F)C[C@@H](C)[C@H](CN(C)S(=O)(=O)c1ccc(F)cc1)OCCCC[C@H](C)O2` [Compound 12] it is under 5 % remaining. In the case of `CNC[C@H](C)N1C[C@@H](C)[C@H](CN(C)S(=O)(=O)c2ccc(F)cc2)OCCCC[C@H](C)Oc2ccc(NC(=O)Nc3c(C)noc3C)cc2C1=O` [Compound 6], in data set [2], the “metabolism in mouse liver microsomes” value was “extensively metabolized”. Also, in data set [1], the “Microsome Stability” value came to 51 % remaining. Take `Cc1noc(C)c1NC(=O)Nc1ccc2c(c1)C(=O)N([C@@H](C)CN(C)C)C[C@@H](C)[C@H](CN(C)S(=O)(=O)c1ccc(F)cc1)OCCCCO2` [Compound 36]: the “Microsome Stability” value in data set [1] is given as 15 % remaining. Still for that read-out and setting: the figure for `Cc1noc(C)c1NC(=O)Nc1ccc2c(c1)C(=O)N([C@@H](C)C[N+](C)(C)[O-])C[C@@H](C)[C@H](CN(C)S(=O)(=O)c1ccc(F)cc1)OCCCC[C@H](C)O2` [Compound 10] is 35 % remaining.

`C[C@@H]1CN([C@@H](C)CN(C)C)C(=O)c2cc(NC(=O)NC3COC3)ccc2O[C@@H](C)CCCCO[C@H]1CN(C)S(=O)(=O)c1ccc(F)cc1` [Compound 4]: the “fold less potent than 2 (Dd2 GI50)” value with P. falciparum Dd2 is given as “approximately 60 fold”. Also, the “Microsome Stability” value in data set [1] worked out at 8 % remaining. Turning to `C[C@@H]1CN([C@@H](C)CN(C)C)C(=O)c2cc(NC(=O)Nc3ccccc3)ccc2O[C@@H](C)CCCCO[C@H]1CN(C)S(=O)(=O)c1ccc(F)cc1` [Compound 2], the “hERG, % displacement control” value at hERG was 95^b %.

For `Cc1noc(C)c1NC(=O)Nc1ccc2c(c1)C(=O)N([C@@H](C)CN(C)C)C[C@@H](C)[C@H](CN(C)S(=O)(=O)c1ccc(F)cc1)OCCCC[C@H](C)O2` [Compound 5], in data set [2], the “metabolism in mouse liver microsomes” value is given as “extensively metabolized”. Moreover, the “Microsome Stability” value in data set [1] turned out to be 8 % remaining. With `CCN(CC)C[C@H](C)N1C[C@@H](C)[C@H](CN(C)S(=O)(=O)c2ccc(F)cc2)OCCCC[C@H](C)Oc2ccc(NC(=O)Nc3c(C)noc3C)cc2C1=O` [Compound 9], the “Microsome Stability” value in data set [1] turned out to be 5 % remaining. Same read-out and setting: under `CCN(CC)C[C@H](C)N1C[C@@H](C)[C@H](CN(C)S(=O)(=O)c2ccc(F)cc2)OCCCC[C@H](C)Oc2ncccc2C1=O` [Compound 23] stands under 5% remaining; under `C[C@@H]1CN([C@@H](C)CN(C)C)C(=O)c2cc(NC(=O)Nc3ccc(F)cc3)ccc2O[C@@H](C)CCCCO[C@H]1CN(C)S(=O)(=O)c1ccc(F)cc1` [Compound 3], under 5 % remaining; under `CNC[C@H](C)N1C[C@@H](C)[C@H](CN(C)S(=O)(=O)c2ccc(F)cc2)OCCCCOc2ccc(NC(=O)Nc3c(C)noc3C)cc2C1=O` [Compound 35], 65 % remaining. Consider `Cc1noc(C)c1NC(=O)Nc1ccc2c(c1)C(=O)N([C@@H](C)CN1CCOCC1)C[C@@H](C)[C@H](CN(C)S(=O)(=O)c1ccc(F)cc1)OCCCC[C@H](C)O2` [Compound 13], for which the “Microsome Stability” value in data set [1] is under 5 % remaining.
